This passage reports IC50, EC50 and Efficacy results from ChEMBL document CHEMBL1909618, “Non-steroidal dissociated glucocorticoid agonists: indoles as A-ring mimetics and function-regulating pharmacophores” (Bioorg Med Chem Lett, 2011).

Test [1] concerns the target T1, Glucocorticoid receptor (Homo sapiens, UniProt P04150).
T1 sequence (P04150 whole entry): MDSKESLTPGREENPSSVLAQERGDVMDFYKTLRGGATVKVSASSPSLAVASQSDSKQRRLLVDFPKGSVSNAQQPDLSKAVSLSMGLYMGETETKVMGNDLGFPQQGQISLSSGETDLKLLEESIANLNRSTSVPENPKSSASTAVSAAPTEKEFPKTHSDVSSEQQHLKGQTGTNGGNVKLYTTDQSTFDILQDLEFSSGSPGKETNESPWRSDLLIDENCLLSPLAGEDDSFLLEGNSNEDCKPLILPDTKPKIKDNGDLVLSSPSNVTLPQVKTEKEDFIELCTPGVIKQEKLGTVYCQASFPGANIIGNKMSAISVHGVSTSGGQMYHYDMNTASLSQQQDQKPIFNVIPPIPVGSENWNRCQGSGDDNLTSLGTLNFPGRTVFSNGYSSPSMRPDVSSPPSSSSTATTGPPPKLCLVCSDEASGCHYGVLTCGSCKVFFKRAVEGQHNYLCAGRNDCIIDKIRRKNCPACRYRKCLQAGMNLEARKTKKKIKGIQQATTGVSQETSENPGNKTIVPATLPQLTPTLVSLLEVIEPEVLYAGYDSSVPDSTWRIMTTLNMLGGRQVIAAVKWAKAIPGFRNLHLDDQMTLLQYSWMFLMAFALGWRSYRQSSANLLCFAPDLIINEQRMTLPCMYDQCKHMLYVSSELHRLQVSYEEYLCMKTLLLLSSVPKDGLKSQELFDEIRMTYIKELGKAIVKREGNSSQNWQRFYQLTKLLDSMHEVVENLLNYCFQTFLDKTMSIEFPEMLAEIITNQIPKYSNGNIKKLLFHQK
The experiment in a line: Displacement of tetramethylrhodamine-labeled Dexamethasone from human recombinant glucocorticoid receptor expressed in baculovirus infected insect cells by fluorescence polarization assay.

In test [2] the target is T2, Mineralocorticoid receptor (Homo sapiens, UniProt P08235).
T2 sequence (P08235 whole entry): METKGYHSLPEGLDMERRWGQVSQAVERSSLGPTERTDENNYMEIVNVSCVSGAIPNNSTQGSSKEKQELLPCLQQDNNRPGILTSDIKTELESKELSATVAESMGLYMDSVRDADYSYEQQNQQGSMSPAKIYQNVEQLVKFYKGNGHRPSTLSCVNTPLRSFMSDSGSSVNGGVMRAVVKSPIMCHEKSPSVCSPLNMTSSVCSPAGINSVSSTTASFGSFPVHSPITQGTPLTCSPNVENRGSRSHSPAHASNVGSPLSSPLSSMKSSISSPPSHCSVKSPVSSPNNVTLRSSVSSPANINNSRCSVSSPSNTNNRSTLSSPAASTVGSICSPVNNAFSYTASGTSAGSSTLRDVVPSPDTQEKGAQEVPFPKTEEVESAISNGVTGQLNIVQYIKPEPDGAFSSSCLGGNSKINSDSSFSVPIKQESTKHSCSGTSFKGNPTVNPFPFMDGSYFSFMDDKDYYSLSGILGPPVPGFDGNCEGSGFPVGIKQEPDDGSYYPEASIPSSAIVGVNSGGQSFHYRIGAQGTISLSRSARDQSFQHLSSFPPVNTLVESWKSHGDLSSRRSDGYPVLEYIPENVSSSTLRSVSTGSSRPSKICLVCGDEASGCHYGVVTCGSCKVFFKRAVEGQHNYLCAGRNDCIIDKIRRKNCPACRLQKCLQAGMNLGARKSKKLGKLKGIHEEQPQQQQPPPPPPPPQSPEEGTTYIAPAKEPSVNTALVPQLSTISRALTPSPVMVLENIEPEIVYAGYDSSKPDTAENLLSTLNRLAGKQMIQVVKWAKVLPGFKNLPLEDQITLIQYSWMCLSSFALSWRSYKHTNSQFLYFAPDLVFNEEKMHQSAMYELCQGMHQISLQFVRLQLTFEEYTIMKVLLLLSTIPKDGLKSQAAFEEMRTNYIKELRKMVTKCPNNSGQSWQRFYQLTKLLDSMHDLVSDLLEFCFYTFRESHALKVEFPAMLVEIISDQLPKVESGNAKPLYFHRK
The test is described as follows: Displacement of tetramethylrhodamine-labeled Dexamethasone from human recombinant mineralocorticoid receptor expressed in baculovirus infected insect cells by fluorescence polarization assay. The gist of the method:
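Fluorescence polarization competition assays with recombinant human receptors in lysates of baculovirus-infected insect cells. Reactions contained 1% DMSO and ran 1 h at room temperature.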
(In general: Fluorescence polarisation rises when a labelled molecule tumbles more slowly, as on binding a larger partner.)

In test [3] the target is T1, Glucocorticoid receptor. The test is described as follows: Transactivation activity of glucocorticoid receptor in HFF assessed as induction of aromatase activity by measuring beta-estradiol activity after 18 to 24 hrs by ELISA. The note with it: read-out: EC50.
Test [4] has as its target T1, Glucocorticoid receptor. The test is described as follows: Agonist activity at glucocorticoid receptor in HFF assessed as inhibition of IL1-induced IL-6 production after 18 to 24 hrs. The format is functional.
In test [5] the target is T3, Glucocorticoid receptor (Homo sapiens) (UniProt P04150).
T3 sequence (whole entry): T1 sequence (P04150 whole entry)
The experiment in a line: Agonist activity at glucocorticoid receptor in HFF assessed as inhibition of IL1-induced IL-6 production after 18 to 24 hrs relative to Dexamethasone. The format is functional. The gist of the method: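 Human foreskin fibroblasts stimulated with IL-1 (1 ng/mL) in the presence of test compound, incubated at 37 °C for 18–24 h. IL-6 in the culture medium was quantified by electrochemiluminescence, DELFIA or ELISA. IC50 and % maximal efficacy were reported.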

For test [6], the target named is T3, Glucocorticoid receptor (Homo sapiens). The test is described as follows: Transactivation activity of glucocorticoid receptor in HFF assessed as induction of aromatase activity by measuring beta-estradiol activity after 18 to 24 hrs by ELISA relative to Dexamethasone. In general terms: An ELISA detects its analyte on a solid surface through an enzyme-linked reagent.

Molecules are shown by their SMILES.

By IC50 is commonly meant the concentration that gives 50% inhibition. As a reminder, the EC50 is the midpoint of the concentration-response curve. Take `COc1ccc(F)cc1C(C)(C)C[C@@](O)(Cc1cc2ccccc2[nH]1)C(F)(F)F`: the half-maximal inhibitory concentration (IC50) on Glucocorticoid receptor [1] came to 10 nM; in test [2], 190 nM; on Glucocorticoid receptor [4], 6 nM. Besides, the concentration for a half-maximal effect (EC50) on Glucocorticoid receptor [3] came to 18 nM. The figures for the Efficacy in test [5] and in test [6] were 87% and 98%, respectively.

On to `CC(C)(C[C@@](O)(Cc1cc2ccc(C#N)cc2[nH]1)C(F)(F)F)c1cc(S(C)(=O)=O)cc2c1OCC2`, for which the 50% inhibitory concentration (IC50) came to 2 nM at Glucocorticoid receptor [1], 230 nM in test [2] and 28 nM on Glucocorticoid receptor [4]. Further, the concentration giving a half-maximal response (EC50) at Glucocorticoid receptor [3] is 120 nM. Also, the Efficacy stood at 88% in test [5] and 74% in test [6].
